Most compounds without a hit are left out; they make up all but 1.8% or so of the library.
NPY-Y2 PAM-ag = potentiates or activates human NPY-Y2 receptor | P49146 | cells expressing NPY-Y2, potentiator/agonist read-out | activation, % at 3.6 µM | actives 0.45% (n = 220,000) | AID 1359; in the data active means activation above about 27%;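 further: cells stimulated with NPY near EC25 plus isoproterenol at EC100; 0% = vehicle plus submaximal agonist and 100% = vehicle plus saturating agonist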
Target sequence (P49146 whole entry, looked up): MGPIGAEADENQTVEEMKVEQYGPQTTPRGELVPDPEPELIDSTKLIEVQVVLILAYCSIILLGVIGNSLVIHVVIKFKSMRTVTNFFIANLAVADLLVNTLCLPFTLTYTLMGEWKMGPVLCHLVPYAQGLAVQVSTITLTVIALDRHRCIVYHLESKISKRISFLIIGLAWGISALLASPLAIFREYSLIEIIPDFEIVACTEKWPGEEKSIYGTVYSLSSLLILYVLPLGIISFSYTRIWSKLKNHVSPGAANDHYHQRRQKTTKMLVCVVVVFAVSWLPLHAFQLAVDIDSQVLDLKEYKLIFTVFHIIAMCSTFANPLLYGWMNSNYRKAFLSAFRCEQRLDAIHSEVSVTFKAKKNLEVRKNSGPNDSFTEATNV
NPY-Y2 antag = blocks the human neuropeptide Y Y2 receptor. inhibition, % at 2.7 µM. actives 0.99% (n = 140,000). P49146. AID 793. NPY-Y2 expressing cells, antagonist mode; in the data active means inhibition above about 17%;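 further: 0% = vehicle with agonist challenge and 100% = reference antagonist with challenge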
NPY1 pot ag = potentiators or agonists of human neuropeptide Y receptor Y1 | AID 1304 | P25929 | NPY-Y1 expressing cells, potentiator/agonist activation | actives 0.37% (n = 220,000) | activation, % at 3.6 µM; in the data active means activation above about 33%, passing the limit was not always enough;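 further: cells stimulated with NPY at EC10 then isoproterenol at EC100; 0% = low agonist plus stimulus and 100% = saturating agonist plus stimulus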
Target sequence (P25929 whole entry, looked up): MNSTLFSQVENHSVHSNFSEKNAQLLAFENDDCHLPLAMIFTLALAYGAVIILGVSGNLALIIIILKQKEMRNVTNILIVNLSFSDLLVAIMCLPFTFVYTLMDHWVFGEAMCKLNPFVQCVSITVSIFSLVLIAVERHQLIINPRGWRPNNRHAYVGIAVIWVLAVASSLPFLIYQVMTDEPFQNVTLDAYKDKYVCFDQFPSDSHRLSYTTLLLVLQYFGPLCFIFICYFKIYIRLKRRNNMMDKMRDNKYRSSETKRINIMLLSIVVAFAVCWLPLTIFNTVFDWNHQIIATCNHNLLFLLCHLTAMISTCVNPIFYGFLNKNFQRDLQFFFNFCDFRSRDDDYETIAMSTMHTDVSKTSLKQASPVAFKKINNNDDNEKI
NPY Y1 blocker = blocks the human neuropeptide Y Y1 receptor | actives 1% (n = 200,000) | inhibition, % at 3.6 µM | P25929 | HEK293-CNG Y1 cells, membrane potential fluorescence; NPY at EC95, then isoproterenol;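 active means inhibition above the campaign mean inhibition of all tested compounds plus 3 SD, cut at about 20% in these data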;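 further: 0% = DMSO wells given NPY plus isoproterenol and 100% = isoproterenol alone without NPY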
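Material: HEK293 Y1/CNG channel cell line; also added: NPY (25 nM), isoproterenol (1 µM), Ro 20-1724 (25 µM); doses: one concentration, 3.6 µM, in 0.4% DMSO; schedule: compound incubation 1 h at room temperature, readout 45 min post-stimulation; technique: membrane potential fluorescence; measure: fluorescence ratio normalized to % inhibition between controls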
NPY-Y2 confirm = confirmation of human NPY-Y2 receptor potentiators or agonists | activation, % at 3.6 µM | shares compounds with NPY-Y2 PAM-ag | cell-based NPY-Y2 potentiator/agonist assay | AID 1539 | actives 20% (n = 450); in the data active means activation above about 33%
NPY-Y1 potentiator = potentiates or activates NPY-Y1, counter-screen for NPY-Y2 hits | shares compounds with NPY-Y2 PAM-ag | Y1 HEK293-CNG cells, membrane potential fluorescence | activation, % at 3.6 µM | actives 20% (n = 450) | AID 1651; in the data active means activation above about 45%;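 further: cells stimulated with submaximal NPY then isoproterenol with phosphodiesterase inhibitor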
NPY-Y1 ag 2 = activates human NPY-Y1, counter-screen for NPY-Y2 potentiators | HEK293 Y1-CNGC, membrane potential fluorescence, agonism | actives 37% (n = 450) | activation, % at 3.6 µM | shares compounds with NPY-Y2 PAM-ag;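 active means activation above the mean of DMSO-only control wells plus 3 SD, cut at about 18% in these data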;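 further: cells stimulated with 1 µM isoproterenol plus the PDE inhibitor Ro 20-1724; 0% = isoproterenol with DMSO and no NPY and 100% = 40 nM NPY; Y1 agonists lower the membrane potential dye signal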
CNGC inh = cyclic nucleotide gated channel inhibition as counter-screen | shares compounds with NPY-Y2 PAM-ag | HEK293-CNG parental, isoproterenol cAMP, membrane potential fluorescence | inhibition, % at 3.6 µM | actives 32% (n = 450);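 active means inhibition above the control-well mean plus 3 SD of those wells, cut at about 22% in these data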;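 further: 0% = DMSO with isoproterenol and 100% = DMSO without isoproterenol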
Y2 agonist ctr = NPY-Y2 agonism, counter-screen for Y2 potentiators; activation, % at 3.6 µM; shares compounds with NPY-Y2 PAM-ag; HEK293 Y2/CNGC cells, membrane potential fluorescence, agonist mode; AID 1710; actives 56% (n = 450);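 active means activation above the mean of solvent-only control wells plus 3 SD, cut at about 10% in these data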;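 further: cells stimulated by isoproterenol with no NPY added so direct agonism is tested; 0% = DMSO with isoproterenol alone and 100% = NPY at EC100 plus isoproterenol; agonism lowers probe fluorescence through less cAMP and CNG channel opening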
* hit, by the source's call; / = no result given.

SMILES | NPY-Y2 PAM-ag | NPY-Y2 antag | NPY1 pot ag | NPY Y1 blocker | NPY-Y2 confirm | NPY-Y1 potentiator | NPY-Y1 ag 2 | CNGC inh | Y2 agonist ctr
O=C(O)Cc1sc(Nc2ccc(F)cc2)nc1-c1cccs1 | 9 | / | -20 | -6 | / | / | / | / | /
COCCOC(=O)C(CC(=O)O)NCc1ccco1 (centres undefined) | 48* | / | 15 | / | 0 | -3 | 2 | 12 | 15*
Fc1ccc(Nc2nc(-c3cccnc3)cs2)cc1 | 34* | / | 33 | -13 | 35* | 58* | 59* | 43* | 43*
Cc1nn(Cc2ccc(F)cc2)c(C)c1NC(=O)c1cnn2c1NC(c1ccccc1)CC2C(F)(F)F (centres undefined) | 34* | -3 | 36 | -8 | 21 | 28 | 19* | 22* | 27*
CC(=O)Nc1ccc(S(=O)(=O)NCCSCc2c(Cl)cccc2Cl)cc1 | 36* | 0 | 3 | -3 | -1 | -4 | -11 | -4 | -3
O=C(COC(=O)c1ccc2c(c1)C(=O)N(Cc1ccncc1)C2=O)Nc1ccccc1[N+](=O)[O-] | 4 | 1 | -8 | -3 | / | / | / | / | /
CCOC(=O)c1sc2ccc(S(=O)(=O)N3CC(C)CC(C)C3)cc2c1N (centres undefined) | -6 | 4 | -18 | -1 | / | / | / | / | /
Cc1noc(C)c1CSCC(=O)N1CCN(c2ccc([N+](=O)[O-])cc2)CC1 | 0 | -1 | 11 | 2 | / | / | / | / | /
O=C(O)CCCSc1nccn1-c1ccccc1 | -2 | / | 1 | 6 | / | / | / | / | /
CN(C)CCCN(C(=O)/C=C/c1cccs1)c1nc2c(F)cccc2s1 | 36* | / | 21 | 15 | 66* | 73* | 55* | 63* | 65*
Cc1cc(C)c2c(c1)/C(=N/Nc1ccc(S(N)(=O)=O)cc1[N+](=O)[O-])CCC2 | -4 | / | 13 | 0 | / | / | / | / | /
Cc1ccc(NC(C#N)c2ccccc2OCc2ccccc2)cc1 (centres undefined) | 3 | -1 | -12 | -7 | / | / | / | / | /
Cc1c([N+](=O)[O-])c(C(=O)Sc2ccc(Br)cc2)nn1C | 44* | / | 43 | / | 9 | 15 | 1 | 5 | 16*
c1ccc(-c2c[n+]3c(n2-c2ccccc2)CCC3)cc1 | 4 | / | 9 | / | / | / | / | / | /
CCOC(=O)c1[nH]c2ccc(F)cc2c1NC(=O)CN1CCN(C/C=C/c2ccccc2)CC1 | 38* | -1 | 29 | -2 | 67* | 90* | 68* | 71* | 53*
CC(=O)N(Cc1ccc(F)cc1)C1=C(NCc2ccccc2)C(=O)c2ccccc2C1=O | 38* | 2 | -7 | 3 | 16 | 10 | 1 | 13 | 10*
CCCOc1ccc(Cc2c(Cl)nc(SC)nc2OC)cc1 | 9 | 6 | 12 | 3 | / | / | / | / | /
CCCOP(=O)(OCCC)C(Nc1ccc(C(C)C)cc1)c1ccc([N+](=O)[O-])cc1 (centres undefined) | 35* | 13 | 28 | 9 | 12 | 24 | 16 | 6 | 8
c1ccc2c(c1)CCN(C1=Nc3cccc4cccc1c34)C2 | 33* | / | 38 | -5 | 64* | 88* | 62* | 62* | 61*
O=C(CC1C(=O)NCCN1Cc1ccc(F)cc1)NCCCn1cccn1 (centres undefined) | -3 | / | 13 | -1 | / | / | / | / | /
Cc1c(NC(=O)CS(=O)(=O)c2ccccc2)c(=O)n(-c2ccccc2)n1C | -3 | / | 6 | -2 | / | / | / | / | /
CCOC(=O)c1c(C2CC2)csc1NC(=O)COC(=O)c1cnc(Cl)c(Cl)c1 | 60* | 6 | 15 | -2 | -11 | -22 | -26 | -12 | -14
O=C(c1ccco1)N(CCO)Cc1cc2cc3c(cc2[nH]c1=O)OCO3 | -3 | / | 0 | 2 | / | / | / | / | /
Cc1cccc(C)c1OCC(O)CNC(C)(C)C (centres undefined) | 41* | 1 | 19 | 3 | 12 | 13 | 9 | 12 | 13*
Nc1ncnc2c1nc(SCCO)n2Cc1ccccc1 | 14 | / | 21 | 9 | / | / | / | / | /
SMILES | NPY-Y2 PAM-ag | NPY-Y2 antag | NPY1 pot ag | NPY Y1 blocker | NPY-Y2 confirm | NPY-Y1 potentiator | NPY-Y1 ag 2 | CNGC inh | Y2 agonist ctr
Cc1cc(C)cc(NC(=S)N2CCC(N(C)CC3CCCO3)CC2)c1 (centres undefined) | 31* | / | 12 | -2 | 7 | 3 | -3 | 5 | 10
Cc1noc(C)c1C(=O)N1CC(C)OC(C)C1 (centres undefined) | 1 | 1 | 4 | 13 | / | / | / | / | /
Cc1nn(-c2ccccc2)nc1C(=O)c1c(C)[nH]n(-c2ccccc2)c1=O | 65* | / | -22 | / | -20 | -13 | -6 | -13 | -5
O=C(Nc1ccccc1)Nc1ncc([N+](=O)[O-])s1 | 31* | / | 21 | 3 | 13 | -12 | -11 | 8 | -3
Nc1nc(Nc2ccc(Cl)cc2)nc2ccccc12 | 51* | -1 | 36 | -6 | 55* | 65* | 41* | 50* | 42*
Cc1cccc2sc(N(CCN(C)C)C(=O)/C=C/c3cccs3)nc12 | 53* | 1 | 12 | 10 | 91* | 112* | 97* | 86* | 100*
Cc1cc(OCC(=O)Nc2ccc(F)c(F)c2)nc(C(C)C)n1 | -1 | 3 | 4 | -6 | / | / | / | / | /
Cc1ncccc1C(=O)N1CCCC(C(=O)c2ccc3c4c(cccc24)CC3)C1 (centres undefined) | 72* | / | -9 | 0 | 1 | 2 | -7 | 7 | 8
Cc1cc(C)c(S(=O)(=O)N(CC(=O)N2CCOCC2)C2CCCCC2)c(C)c1 | 6 | 1 | -3 | 10 | / | / | / | / | /
Cc1nn(-c2ccc(Cl)nn2)c(=O)c2ccccc12 | -5 | / | -7 | 3 | / | / | / | / | /
COc1ccc(OCCSc2nnc(Cc3cccc4ccccc34)n2N)cc1 | -3 | 3 | 19 | 3 | / | / | / | / | /
COc1ccccc1-c1coc2cc(OC(=O)N3CCOCC3)ccc2c1=O | 5 | / | 13 | / | / | / | / | / | /
O=C(Nc1ccccc1Cl)c1c(F)c(F)c(F)c(F)c1F | 32* | 2 | 31 | -13 | 1 | 15 | -3 | 12 | 16*
Cc1ccc2nc(N(CCN(C)C)C(=O)/C=C/c3cccs3)sc2c1 | 52* | 5 | 17 | 6 | 91* | 107* | 89* | 86* | 97*
c1ccc(-c2nc(-c3cccs3)[nH]c2-c2ccccc2)cc1 | 41* | -2 | 37 | -9 | 28 | 46* | 27* | 26* | 28*
Cc1cc(N/N=C/c2ccc3c(c2)OCO3)nc2ccccc12 | -33 | / | -18 | / | / | / | / | / | /

From PubChem BioAssay
